Legend:
[1] = molecular target: T1, Putative citrate synthase 2 (Mycobacterium tuberculosis) (UniProt P9WPD3); assay: Binding affinity to Mycobacterium tuberculosis wild type CitA expressed in Escherichia coli cells assessed as change in melting temperature by thermal shift assay
T1 sequence (whole entry): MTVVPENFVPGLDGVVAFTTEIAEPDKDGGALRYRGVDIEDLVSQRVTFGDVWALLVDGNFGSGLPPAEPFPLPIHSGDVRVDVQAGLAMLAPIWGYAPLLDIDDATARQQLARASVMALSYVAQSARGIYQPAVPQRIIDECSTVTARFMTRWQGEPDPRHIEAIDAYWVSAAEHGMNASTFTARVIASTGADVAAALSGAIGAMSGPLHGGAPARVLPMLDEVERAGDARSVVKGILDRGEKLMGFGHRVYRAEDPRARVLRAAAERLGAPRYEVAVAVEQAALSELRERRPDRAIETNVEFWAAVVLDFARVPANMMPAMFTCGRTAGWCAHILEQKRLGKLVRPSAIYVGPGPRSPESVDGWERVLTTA
Procedure, shortened: (§1)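 Thermal shift used 25 μM purified protein in 50 mM Tris pH 8.0 with 2 mM ligand (sodium pyruvate, OAA, or both), plus Protein Thermal Shift dye at 2X final. ΔTm was taken from the melt-curve derivative relative to protein without ligand.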

[2] = molecular target: T1, Putative citrate synthase 2 (Mycobacterium tuberculosis); assay: Binding affinity to Mycobacterium tuberculosis wild type CitA expressed in Escherichia coli cells assessed as change in melting temperature in presence of oxaloacetate by thermal shift assay; procedure, shortened: as §1
[3] = molecular target: T1, Putative citrate synthase 2 (Mycobacterium tuberculosis); assay: Inhibition of Mycobacterium tuberculosis wild type CitA expressed in Escherichia coli cells by UV spectrophotometric based analysis
Procedure, shortened: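 Michael acceptor compounds were added directly to the DTNB/OAA/AcCoA reaction with 10 nM CitA in 50 mM Tris pH 8.0 at 25 °C, read at 412 nm. The screen used 20 μM compound. Dose–response data were fitted to the Hill equation for apparent IC50. A control measured how fast the compounds react with reaction components.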

[4] = molecular target: T1, Putative citrate synthase 2 (Mycobacterium tuberculosis); assay: Binding affinity to Mycobacterium tuberculosis wild type CitA expressed in Escherichia coli cells assessed as change in melting temperature in presence of pyruvate by thermal shift assay; procedure, shortened: as §1

Compound: CC(=O)CC(=O)O
- ΔTm [1]: 0.19 °C

Compound: CC(=O)C(=O)O
- ΔTm [2]: 12.3 °C
- ΔTm [1]: 2.31 °C
- Activity [3]: Dose-Dependent Effect

Compound: O=C(O)CC(=O)C(=O)O
- ΔTm [1]: 11.2 °C
- ΔTm [4]: 12.3 °C

Compound: O=CC(=O)O
- ΔTm [1]: 0.1 °C

Compound: O=C(O)CO
- ΔTm [1]: 0.15 °C

Reference: ChEMBL document CHEMBL5257161, “Mycobacterium tuberculosis CitA activity is modulated by cysteine oxidation and pyruvate binding” (RSC Med Chem, 2023)
